Only some compounds are listed: those with a hit (about 1.4% of all), similar ones and a draw of the others.
PG9 Ab binder: binders of HIV-1 gp120 antibody PG9, primary screen, biochemical, TR-FRET; TR-FRET gp120-PG9 antibody binding; inhibition, % at 6.7 µM; 360,000 compounds, 0.43% hits; AID 624416, 2012; in the data active means inhibition above about 8.5%
NR2E3 ag-1: inhibitors of NR2E3-RetCOR corepressor binding, primary screen, NR2E3 agonist project, biochemical, TR-FRET, GST-NR2E3, biotin-RetCOR | Photoreceptor-specific nuclear receptor (Homo sapiens), Q9Y5X4 | 320,000 compounds, 0.12% hits | AID 2300, 2010 | inhibition of corepressor binding, % at 4.78 µM | 1536-well;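 active means percent inhibition above the cutoff of mean plus 3 SD of all tested compounds, set per screening campaign, cut at about 20% in these data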;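 further: 0% = DMSO wells and 100% = biotin wells as full block of FRET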
Target sequence (Q9Y5X4 whole entry, looked up): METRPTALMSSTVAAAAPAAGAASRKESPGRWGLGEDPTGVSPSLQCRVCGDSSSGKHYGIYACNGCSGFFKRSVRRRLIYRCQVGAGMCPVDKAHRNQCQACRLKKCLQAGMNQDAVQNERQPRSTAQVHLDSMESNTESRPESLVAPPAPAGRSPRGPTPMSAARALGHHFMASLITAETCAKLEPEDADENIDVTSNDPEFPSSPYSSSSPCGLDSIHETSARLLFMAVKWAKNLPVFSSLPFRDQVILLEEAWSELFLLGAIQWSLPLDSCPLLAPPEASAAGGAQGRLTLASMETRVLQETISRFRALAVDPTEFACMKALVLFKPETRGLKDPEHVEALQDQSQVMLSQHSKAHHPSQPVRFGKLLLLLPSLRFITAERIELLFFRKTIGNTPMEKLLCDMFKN
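system = GST-tagged NR2E3 plus biotinylated RetCOR corepressor | input = 1.35 nM GST-NR2E3 | also added = 7 nM biotin-RetCOR | schedule = 5 h incubation at 4 °C | measured by = TR-FRET with europium anti-GST and streptavidin-D2, 340 nm excitation | read-out = percent loss of FRET ratio relative to control wells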
NR2E3 ag-2: NR2E3 agonists in two-hybrid cells, primary screen, cell-based, luminescence, CHO-S, Gal4-NCOR/VP16-NR2E3; luciferase; inhibition of corepressor binding, % at 3.98 µM; 360,000 compounds, 0.35% hits; AID 602229, 2012;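 active means inhibition above the mean of all tested compounds plus 3 SD, cut at about 70% in these data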;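 further: 0% = DMSO with NR2E3 transfected cells and 100% = cells lacking NR2E3 construct; higher means lower luciferase signal from less NR2E3 corepressor binding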
NR1D1 modulator: modulators of Rev-erb alpha DNA binding, primary screen, biochemical, FITC-DNA, fluorescence polarization, uHTS; 370,000 compounds, 0.79% hits; Nuclear receptor subfamily 1 group D member 1 (Homo sapiens), P20393; activity, % at 10 µM; AID 1259318, 2017; Rev-erbα–FITC-DNA binding, 90 min;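 active means activity above about 14%, limit read from the data; passing the limit was not always enough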;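 further: 0% = DMSO wells with 35 nM protein and 100% = DMSO wells with 750 nM protein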
NR2E3 ag conf: NR2E3 agonist confirmation in cells, cell-based, luminescence, CHO-S two-hybrid. 2,300 compounds, 51% hits. CHO-S mammalian two-hybrid NR2E3-NCOR, luciferase luminescence. shares compounds with NR2E3 ag-2. inhibition, % at 3.98 µM;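 active means average inhibition above a cutoff equal to the mean inhibition of all tested compounds plus one SD, cut at about 70% in these data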;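 further: 0% = DMSO in NR2E3 cells and 100% = DMSO in cells lacking NR2E3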
VP16 counter: GAL4-VP16 reporter modulators, confirmation, counter-screen for NR2E3 agonist project, cell-based, luminescence, CHO-S, high throughput. inhibition, % at 3.98 µM. 2,300 compounds, 29% hits. shares compounds with NR2E3 ag-2. CHO-S GAL4-VP16 luciferase reporter. AID 624379, 2012;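 active means mean inhibition above a cutoff equal to the average over all tested compounds plus one standard deviation, cut at about 70% in these data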;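 further: luciferase from a UAS reporter driven by GAL4-VP16 transactivation; 0% = DMSO with VP16-transfected cells and 100% = DMSO with cells lacking VP16; higher means less reporter light so more repression of VP16 activity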
An asterisk follows results filed as active.

For COc1cc(C=O)ccc1OCc1ccncc1 the results were PG9 Ab binder -1, NR2E3 ag-1 0, NR2E3 ag-2 3 and NR1D1 modulator -3.
`CCCc1nc2c3ccccc3ccn2c1Cc1ccc(OC)cc1C` gave PG9 Ab binder -2, NR2E3 ag-2 -70 and NR1D1 modulator -5.
`N#Cc1c(-c2ccccc2)cc(C2CC2)nc1SCC(=O)O` gave PG9 Ab binder 0, NR2E3 ag-1 -5, NR2E3 ag-2 -12 and NR1D1 modulator -7.
COc1cc(/C=C2\CC/C(=C\c3cc(OC)c(O)c(OC)c3)C2=O)cc(OC)c1O was read as PG9 Ab binder -7, NR2E3 ag-1 7, NR2E3 ag-2 77*, NR1D1 modulator -14, NR2E3 ag conf 96* and VP16 counter 67.
Screening CC[C@@H]1CCC[C@@H](O)[C@@H](C)C(=O)O[C@H](C)[C@@H](C)C/C=C(C)/C(OC)=C\C(=O)N(C)C([C@@H](C)CC)C(=O)N(C)[C@@H](C(C)C)C(=O)N(C)[C@@H](COC)C(=O)N2CCC[C@H]2C(=O)N(C)[C@@H](C(C)C)C(=O)N2CCC[C@H]2C(=O)O1 (some centres undefined) returned PG9 Ab binder -1, NR2E3 ag-2 97*, NR1D1 modulator -4, NR2E3 ag conf 98* and VP16 counter 91*.
`COc1ccc(-n2nnnc2SCC(=O)c2cccc(OC)c2)cc1` gave PG9 Ab binder -1, NR2E3 ag-1 1, NR2E3 ag-2 -5 and NR1D1 modulator 9.
For CCN(CC)S(=O)(=O)c1cccc(NC(=O)CNc2cccc(S(=O)(=O)N3CCCC3)c2)c1 the results were PG9 Ab binder 0, NR2E3 ag-1 0, NR2E3 ag-2 85*, NR1D1 modulator 3, NR2E3 ag conf 80* and VP16 counter 61.
COc1ccccc1/C=C/CN1CCC(n2nccc2NC(=O)CCc2ccccc2)CC1 was read as PG9 Ab binder -2, NR2E3 ag-1 -4, NR2E3 ag-2 65, NR1D1 modulator 0, NR2E3 ag conf 56 and VP16 counter 51.
Screening CN(c1ccccc1)S(=O)(=O)c1ccc(C(=O)NCCc2ccc(F)cc2)cc1 returned PG9 Ab binder -1, NR2E3 ag-1 2, NR2E3 ag-2 -7 and NR1D1 modulator -1.
O=C(OCCOc1ccc(Cl)cc1)c1cc(S(=O)(=O)N2CCCCC2)ccc1N1CCOCC1 was read as PG9 Ab binder 1, NR2E3 ag-2 51, NR1D1 modulator 1, NR2E3 ag conf 73* and VP16 counter 51.
For N#C/C(=C\c1ccc(Sc2nc3ccccc3[nH]2)o1)c1ccccc1 the results were PG9 Ab binder -3, NR2E3 ag-1 -2, NR2E3 ag-2 73*, NR1D1 modulator 1, NR2E3 ag conf 82* and VP16 counter 56.
Screening Cc1cc(-n2c(=O)c(C#N)cc3c(=O)n4cccc(C)c4nc32)no1 returned PG9 Ab binder 3, NR2E3 ag-1 -1, NR2E3 ag-2 19 and NR1D1 modulator -2.
Screening COc1ccc(-c2cc3c(=O)n(CC(=O)NCCCN4CCN(Cc5ccccc5)CC4)ncn3n2)cc1 returned PG9 Ab binder -1, NR2E3 ag-1 3, NR2E3 ag-2 48, NR1D1 modulator 1, NR2E3 ag conf 5 and VP16 counter -20.
Screening CC/C(=N/O)C(=O)c1ccc(Br)cc1 returned PG9 Ab binder -4, NR2E3 ag-1 -3, NR2E3 ag-2 -12 and NR1D1 modulator -4.
`COc1cnc(-c2ccccn2)nc1N(C)c1ccccc1` gave PG9 Ab binder -1, NR2E3 ag-1 -2, NR2E3 ag-2 105*, NR1D1 modulator 1, NR2E3 ag conf 94* and VP16 counter -23.
`CCCCSc1nc2c([nH]1)c(=S)n(C)c(=O)n2C` gave PG9 Ab binder -2, NR2E3 ag-2 64, NR1D1 modulator 5, NR2E3 ag conf 31 and VP16 counter -21.
For Clc1cccc(CNc2ccn3nc(-c4ccc(OCCN5CCOCC5)cc4)cc3n2)c1 the results were PG9 Ab binder -1, NR2E3 ag-2 9 and NR1D1 modulator 0.
Cc1ccc(S(=O)(=O)Nc2ccccc2NS(=O)(=O)c2ccc(C)cc2)cc1 was read as PG9 Ab binder 1, NR2E3 ag-2 48, NR1D1 modulator -6, NR2E3 ag conf 46 and VP16 counter 20.
Screening O=C(C(=O)N1CCN(C(=O)OCc2ccccc2)CC1)c1cccnc1 returned PG9 Ab binder -1 and NR1D1 modulator 2.
CSC(=Nc1ccccc1)N=C(SCc1ccccc1)N(C)C was read as PG9 Ab binder 2, NR2E3 ag-2 86*, NR1D1 modulator -1, NR2E3 ag conf 87* and VP16 counter 53.
CCn1nc(C)cc1C(=O)NC1CCCc2c1cnn2-c1ccc(C)c(C)c1 (centres undefined) was read as PG9 Ab binder -1, NR2E3 ag-1 -2, NR2E3 ag-2 58, NR1D1 modulator 6, NR2E3 ag conf 55 and VP16 counter 40.
`O=C(C1CC1)N1CCC(c2nc(-c3ccc(S(=O)(=O)NCC4CCCO4)cc3)no2)CC1` (centres undefined) gave PG9 Ab binder 0, NR2E3 ag-1 1, NR2E3 ag-2 50, NR1D1 modulator 10, NR2E3 ag conf 21 and VP16 counter 41.
Screening COc1cccc(OCCCN2CCC(C(O)(c3ccccc3)c3ccccc3)CC2)c1 returned PG9 Ab binder -1 and NR1D1 modulator -3.
`CCc1ccc(S(=O)(=O)ON2C(=O)c3ccccc3C2=O)cc1` gave PG9 Ab binder 1, NR2E3 ag-2 -6 and NR1D1 modulator 5.
`CC(=O)OCC(=O)Nc1ccc([N+](=O)[O-])cc1Cl` gave PG9 Ab binder -3, NR2E3 ag-1 2, NR2E3 ag-2 -21 and NR1D1 modulator -7.
For COCCn1c(C)cc(C(=O)COC(=O)c2cc3c(s2)CCC3)c1C the results were PG9 Ab binder 1, NR2E3 ag-1 -2, NR2E3 ag-2 -3 and NR1D1 modulator -22.
